Measurements from article PMC9435035 (ACS Omega, 2022).

Tests used:
α-glucosidase = α-glucosidase (Saccharomyces cerevisiae, UniProt P53341); assay: α-glucosidase inhibitory activity; assay type: biochemical; details: read-out: glucosidase inhibition IC50 ± SEM; mean ± SEM
[1] = system: overnight fasted normal rats; assay: oral glucose tolerance test; assay type: in vivo, Wistar albino rats; details: OGTT, glucose 3 g/kg oral
[2] = system: streptozotocin-induced diabetic Wistar rats; assay: antidiabetic activity: blood glucose in STZ-induced diabetes; assay type: in vivo, Wistar albino rats
Procedure, shortened: (§1)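 Male Wistar albino rats (170–200 g, 8–10 weeks), fasted overnight, given STZ 50 mg/kg i.p. in 0.1 M citrate buffer, then 10% glucose for 3 days. Tail-vein glucose by glucometer at 72 h; >250 mg/dL counted as diabetic. Body weight and blood glucose on days 1, 7, 14, 21 and 28. Means ± SEM, one-way ANOVA with Dunnett's test.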

Balb/C mice = assay: acute toxicity study in mice; assay type: in vivo
Procedure, shortened: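 Two-phase modified Lorke protocol in Balb/C mice (20–25 g), four per group. Phase 1: control given Tween-80 (2%); other groups received oral test compound at 100, 500 or 1000 mg/kg. Phase 2: oral doses of 1250, 1500 and 2000 mg/kg. Animals observed for the first 24 h, then daily for 2 weeks for diarrhea, convulsions, lethargy, sleeping, salivation and tremors, with mortality monitored.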

[3] = system: streptozotocin-induced diabetic Wistar rats; assay: serum profile; assay type: in vivo, Wistar albino rats; details: STZ-diabetic rats; for (ALP) IU / (SGOT) IU / (SGPT) IU: serum
Procedure, shortened: (§2)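 STZ-diabetic Wistar rats (n = 8 per group) received test compound at 10 or 20 mg/kg p.o., or glibenclamide 500 μg/kg p.o., once daily for 28 days; controls received vehicle. On day 28, rats were anesthetised with pentobarbital sodium (35 mg/kg) and blood was drawn by cardiac puncture. Serum ALP, SGPT, SGOT, LDL, HDL, TG, total cholesterol, creatinine and insulin were measured. Means ± SEM, one-way ANOVA with Dunnett's test.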

[4] = body weight of STZ-induced diabetic rats; assay type: in vivo, Wistar albino rats; details: for body weight, day 1: day 1, in g (unit assumed); for body weight, day 7: day 7, in g (unit assumed); for body weight, day 14: day 14, in g (unit assumed); for body weight, day 21: day 21, in g (unit assumed); for body weight, day 28: day 28, in g (unit assumed)
Procedure, shortened: as §1

[5] = system: streptozotocin-induced diabetic Wistar rats; assay: lipid profile in streptozotocin-induced diabetes; assay type: in vivo, Wistar albino rats; details: STZ-diabetic rats; 0.5 mg/kg for 28 days
Procedure, shortened: as §2

Sequence of α-glucosidase (P53341 whole entry): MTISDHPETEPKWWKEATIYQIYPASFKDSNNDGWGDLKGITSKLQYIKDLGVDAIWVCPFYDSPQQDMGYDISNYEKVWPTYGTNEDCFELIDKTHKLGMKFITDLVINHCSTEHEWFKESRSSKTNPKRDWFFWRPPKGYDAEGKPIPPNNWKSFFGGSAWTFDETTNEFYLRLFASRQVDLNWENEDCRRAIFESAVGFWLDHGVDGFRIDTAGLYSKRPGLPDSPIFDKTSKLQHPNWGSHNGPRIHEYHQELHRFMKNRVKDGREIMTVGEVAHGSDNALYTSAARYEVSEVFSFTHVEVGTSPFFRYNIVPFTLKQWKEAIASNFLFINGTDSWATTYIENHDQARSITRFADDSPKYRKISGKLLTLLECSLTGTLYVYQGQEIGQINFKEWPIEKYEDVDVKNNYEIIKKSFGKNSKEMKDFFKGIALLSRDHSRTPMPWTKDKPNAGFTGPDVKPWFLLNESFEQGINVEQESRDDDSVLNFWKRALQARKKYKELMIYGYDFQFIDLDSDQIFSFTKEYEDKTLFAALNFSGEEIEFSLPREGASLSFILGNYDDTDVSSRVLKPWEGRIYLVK

Compound: 2-(3-Methoxy-4-propoxyphenyl)-4-(p-tolyl)-2,3-dihydrobenzo[b][1,5]thiazepine [5B]
- IC50 (α-glucosidase): 6.28 ± 0.71 µM

Compound: 2-(4-Butoxy-3-methoxyphenyl)-4-(p-tolyl)-2,3-dihydrobenzo[b][1,5]thiazepine [9B]
- IC50 (α-glucosidase): 8.56 ± 0.59 µM

Compound: 2-(4-Ethoxyphenyl)-4-(p-tolyl)-2,3-dihydrobenzo[b][1,5]thiazepine [8B]
- IC50 (α-glucosidase): 9.44 ± 0.83 µM

Compound: 4-(4-(p-Tolyl)-2,3-dihydrobenzo[b][1,5]thiazepin-2-yl)benzoic acid [7B]
- blood glucose level, 0 min ([1]; dose 10 mg/kg): 104.01 ± 4.97 mg/dL
- blood glucose level, 30 min ([1]; dose 10 mg/kg): 120.71 ± 5.01 mg/dL
- blood glucose level, 60 min ([1]; dose 10 mg/kg): 120.90 ± 4.54 mg/dL
- blood glucose level, 90 min ([1]; dose 10 mg/kg): 116.52 ± 4.11 mg/dL
- blood glucose level, 120 min ([1]; dose 10 mg/kg): 109.25 ± 4.91 mg/dL
- blood glucose level, 0 min ([1]; dose 20 mg/kg): 103.88 ± 4.04 mg/dL
- blood glucose level, 30 min ([1]; dose 20 mg/kg): 117.41 ± 4.70 mg/dL
- blood glucose level, 60 min ([1]; dose 20 mg/kg): 114.22 ± 4.97 mg/dL
- blood glucose level, 90 min ([1]; dose 20 mg/kg): 117.01 ± 4.66 mg/dL
- blood glucose level, 120 min ([1]; dose 20 mg/kg): 108.91 ± 4.87 mg/dL
- blood glucose level, day 1 ([2]; 10 mg/kg p.o. once daily): 377.08 ± 5.01 mg/dL
- blood glucose level, day 7 ([2]; 10 mg/kg p.o. once daily): 290.20 ± 4.93 mg/dL
- blood glucose level, day 14 ([2]; 10 mg/kg p.o. once daily): 215.76 ± 5.03 mg/dL
- blood glucose level, day 21 ([2]; 10 mg/kg p.o. once daily): 153.19 ± 4.66 mg/dL
- blood glucose level, day 28 ([2]; 10 mg/kg p.o. once daily, day 28): 136.51 ± 5.19 mg/dL
- blood glucose level, day 1 ([2]; 20 mg/kg p.o. once daily): 374.21 ± 4.12 mg/dL
- blood glucose level, day 7 ([2]; 20 mg/kg p.o. once daily): 238.39 ± 5.11 mg/dL
- blood glucose level, day 14 ([2]; 20 mg/kg p.o. once daily): 171.44 ± 4.98 mg/dL
- blood glucose level, day 21 ([2]; 20 mg/kg p.o. once daily): 134.20 ± 5.03 mg/dL
- blood glucose level, day 28 ([2]; 20 mg/kg p.o. once daily, day 28, 20 mg/kg): 112.97 ± 4.56 mg/dL
- mortality (Balb/C mice; maximum oral dose of 2000 mg/kg (b.w.)): no mortality
- toxic effects (diarrhea, convulsions, lethargy, sleeping, salivation, tremor) (Balb/C mice; oral up to 2000 mg/kg, observed daily for 2 weeks): no toxic effects
- insulin level ([3]; 10 mg/kg for 28 days): 0.621 ± 0.37 ng/mL
- serum creatinine ([3]; 10 mg/kg for 28 days, 10 mg/kg): 0.85 ± 0.37 mg/dL
- (ALP) IU ([3]; 10 mg/kg for 28 days, 10 mg/kg): 217.14 ± 4.61 IU
- (SGOT) IU ([3]; 10 mg/kg for 28 days, 10 mg/kg): 26.71 ± 1.91 IU
- (SGPT) IU ([3]; 10 mg/kg for 28 days, 10 mg/kg): 27.07 ± 2.77 IU
- insulin level ([3]; 20 mg/kg for 28 days): 0.639 ± 0.29 ng/mL
- serum creatinine ([3]; 20 mg/kg for 28 days, 20 mg/kg): 0.79 ± 0.31 mg/dL
- (ALP) IU ([3]; 20 mg/kg for 28 days, 20 mg/kg): 209.01 ± 4.29 IU
- (SGOT) IU ([3]; 20 mg/kg for 28 days, 20 mg/kg): 23.08 ± 2.11 IU
- (SGPT) IU ([3]; 20 mg/kg for 28 days, 20 mg/kg): 23.91 ± 2.21 IU
- body weight, day 1 ([4]; 10 mg/kg): 191.1 ± 4.07
- body weight, day 7 ([4]; 10 mg/kg): 188.2 ± 4.57
- body weight, day 14 ([4]; 10 mg/kg): 185.6 ± 4.90
- body weight, day 21 ([4]; 10 mg/kg): 184.1 ± 4.71
- body weight, day 28 ([4]; 10 mg/kg): 183.7 ± 4.32
- body weight, day 1 ([4]; 20 mg/kg): 188.9 ± 4.67
- body weight, day 7 ([4]; 20 mg/kg): 190.8 ± 4.21
- body weight, day 14 ([4]; 20 mg/kg): 188.1 ± 4.62
- body weight, day 21 ([4]; 20 mg/kg): 185.2 ± 3.91
- body weight, day 28 ([4]; 20 mg/kg): 186.1 ± 4.58
- IC50 (α-glucosidase): 3.96 ± 0.42 µM

Compound: COc1ccc(Cl)cc1C(=O)NCCc1ccc(S(=O)(=O)NC(=O)NC2CCCCC2)cc1 [glibenclamide, reference compound]
- blood glucose level, 0 min ([1]; dose 0.5 mg/kg): 102.03 ± 4.22 mg/dL
- blood glucose level, 30 min ([1]; dose 0.5 mg/kg): 103.92 ± 5.01 mg/dL
- blood glucose level, 60 min ([1]; dose 0.5 mg/kg): 108.71 ± 4.21 mg/dL
- blood glucose level, 90 min ([1]; dose 0.5 mg/kg): 101.86 ± 4.21 mg/dL
- blood glucose level, 120 min ([1]; dose 0.5 mg/kg): 104.12 ± 4.67 mg/dL
- blood glucose level, day 1 ([2]; 0.5 mg/kg p.o.): 352.28 ± 4.11 mg/dL
- blood glucose level, day 7 ([2]; 0.5 mg/kg p.o.): 231.12 ± 4.29 mg/dL
- blood glucose level, day 14 ([2]; 0.5 mg/kg p.o.): 151.43 ± 4.09 mg/dL
- blood glucose level, day 21 ([2]; 0.5 mg/kg p.o.): 118.87 ± 4.03 mg/dL
- blood glucose level, day 28 ([2]; 0.5 mg/kg p.o., day 28): 101.68 ± 4.19 mg/dL
- HDL [5]: 65.90 ± 2.71 mg/dL
- LDL [5]: 96.12 ± 4.31 mg/dL
- TG [5]: 105.43 ± 4.31 mg/dL
- total CH [5]: 122.09 ± 4.89 mg/dL
- insulin level ([3]; 0.5 mg/kg for 28 days): 0.754 ± 0.33 ng/mL
- serum creatinine ([3]; 0.5 mg/kg for 28 days): 0.57 ± 0.23 mg/dL
- (ALP) IU ([3]; 0.5 mg/kg for 28 days): 185.32 ± 5.71 IU
- (SGOT) IU ([3]; 0.5 mg/kg for 28 days): 20.68 ± 2.01 IU
- (SGPT) IU ([3]; 0.5 mg/kg for 28 days): 19.63 ± 2.11 IU
- body weight, day 1 ([4]; 0.5 mg/kg): 187.4 ± 4.57
- body weight, day 7 ([4]; 0.5 mg/kg): 190.2 ± 3.98
- body weight, day 14 ([4]; 0.5 mg/kg): 177.1 ± 4.21
- body weight, day 21 ([4]; 0.5 mg/kg): 183.7 ± 4.33
- body weight, day 28 ([4]; 0.5 mg/kg): 185.1 ± 4.48
